# Wee1 degr inh: inhibitors of human Wee1 degradation; HeLa Luc-Wee1K328M stability, luciferase luminescence; 100% = proteasome inhibitor MG132 effect; reporter increase, % at 5 µM; 1.2% of 220,000 active;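 active means activation above the mean of all tested compounds plus 3 SD, set per screening run, cut at about 8.8% in these data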;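 further: cells exposed to compound for 20 h before luminescence read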
# Target sequence (P30291 whole entry K328M): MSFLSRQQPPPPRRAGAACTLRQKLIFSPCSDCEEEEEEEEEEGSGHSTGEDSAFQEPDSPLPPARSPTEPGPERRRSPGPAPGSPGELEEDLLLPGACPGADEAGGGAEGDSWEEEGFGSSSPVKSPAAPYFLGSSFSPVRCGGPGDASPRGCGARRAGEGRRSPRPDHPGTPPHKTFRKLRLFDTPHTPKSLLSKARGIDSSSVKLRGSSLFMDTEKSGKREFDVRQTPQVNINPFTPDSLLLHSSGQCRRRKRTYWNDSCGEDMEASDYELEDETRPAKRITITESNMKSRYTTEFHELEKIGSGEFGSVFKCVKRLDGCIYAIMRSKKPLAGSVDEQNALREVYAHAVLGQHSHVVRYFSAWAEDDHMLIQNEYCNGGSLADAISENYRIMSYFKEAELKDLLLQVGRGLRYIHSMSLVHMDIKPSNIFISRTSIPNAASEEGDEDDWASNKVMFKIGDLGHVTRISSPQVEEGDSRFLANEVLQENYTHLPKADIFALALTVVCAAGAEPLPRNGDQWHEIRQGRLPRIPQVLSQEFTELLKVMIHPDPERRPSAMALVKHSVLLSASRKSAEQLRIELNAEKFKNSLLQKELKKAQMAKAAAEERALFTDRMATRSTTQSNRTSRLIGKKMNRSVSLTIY
# 14-3-3 Bad inh: disrupts binding of bovine 14-3-3 zeta to phospho-Bad peptide | P63103 | TR-FRET 14-3-3zeta/Dy647-pBad peptide displacement, 1 h | inhibition, % at 21.7 µM | 0.71% of 220,000 active | AID 781;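 active means inhibition above about 70%, limit read from the data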
# eIF4E 4G PPI: eIF4E/eIF4G interaction inhibition in translation initiation. P63073+Q04637. TR-FRET eIF4E-eIF4GI(517-606) binding, 2 h. inhibition, % at 21.7 µM. 0.37% of 220,000 active
# RBBP9 inh: inhibitors of human serine hydrolase RBBP9. O75884. 0.2% of 220,000 active. inhibition, % at 7.94 µM. recombinant RBBP9, FP-Rh probe fluorescence polarization;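 active means inhibition above the campaign mean of all tested compounds plus 3 SD, cut at about 14% in these data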
#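 Measured by – fluorescence polarization · Test system – RBBP9 protein · Input – 2.5 µM RBBP9 dispensing solution, before mixing · Measure – percent inhibition from mP, scaled between DMSO and no-protein wells · Benchmarks – DMSO-treated enzyme wells and wells lacking RBBP9 · Times – preincubation 30 min plus labeling 45 min at 25 °C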
# p47phox inh: blocks human p47phox regulatory protein of NADPH oxidases. P14598. p47phox/p22phox peptide binding, fluorescence polarization, 2 h. inhibition, % at 24.7 µM. 0.53% of 220,000 active
# Wee1 stab conf: human Wee1 degradation inhibition, confirmation; shares compounds with Wee1 degr inh; AID 1410; activation, % at 5 µM; 4% of 1,100 active; HeLa Luc-Wee1K328M degradation, luminescence; vehicle 0%, proteasome-blocked wells 100%; in the data active means activation above about 8.9%
# Hits are given with their value; n = inactive; x = no result given. Compounds with a hit are over-represented: about 2.8% of the library has one in this group of screens.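 How the source made its calls, unless noted: active means inhibition above about 30% (limit read from the data); inactive means the rest.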
SMILES,Wee1 degr inh,14-3-3 Bad inh,eIF4E 4G PPI,RBBP9 inh,p47phox inh,Wee1 stab conf
COc1cc(C)c(N)cc1C(C)C,19,n,n,n,n,n
CCSc1nnc(NC(=O)c2ccc(Br)s2)s1,n,n,n,n,n,x
NS(=O)(=O)c1ccc(NC(=O)CN2C(=O)c3ccccc3C2=O)cc1,19,n,n,n,n,n
COc1cc(/C=N/Nc2ccc(S(N)(=O)=O)cc2[N+](=O)[O-])cc(OC)c1O,11,n,n,n,n,n
CCc1ccc(Nc2cc(=O)n(C3CCCCC3)c(=O)[nH]2)cc1,n,n,n,n,n,x
O=C(COc1ccc(F)cc1)c1c(O)cc(O)cc1O,n,n,n,n,n,x
O=C(NCC(c1cccnc1)N1CCN(c2ccc(F)cc2)CC1)c1ccco1 (stereo unspecified),n,n,n,n,n,x
Cc1ccc(C2=NN(S(C)(=O)=O)C(c3cccs3)C2)cc1 (stereo unspecified),11,n,n,n,n,n
COc1cc(C2Nc3cc(Cl)c(S(N)(=O)=O)cc3S(=O)(=O)N2)cc(OC)c1OC (stereo unspecified),12,n,n,n,n,n
O=C(Nc1cccc(Cl)c1)Nc1ccc(Br)cc1F,13,n,n,n,n,n
Cc1cccc(C(=O)NCC(=O)OCC(=O)N2CCc3ccccc32)c1,13,n,n,n,n,n
O=C(CSc1nnc(COc2ccccc2Cl)o1)NC(=O)NCc1ccco1,n,n,n,n,n,x
O=C(Cn1cnc2ccccc2c1=O)OCC(=O)c1ccc2c(c1)OCCO2,11,n,n,n,n,n
CC1(C)CC(=O)C([N+](=O)[O-])=C(NCCCC(=O)O)C1,n,n,n,n,n,x
O=C(N/N=C/c1ccc(F)cc1)c1ccccc1,12,n,n,n,n,n
O=CN1CCN(C(=O)c2ccc(-c3nc4ccccc4s3)s2)CC1,17,n,n,n,n,n
O=C(CCCN1Cc2ccccc2C1)c1ccc(F)cc1,n,n,n,n,n,x
O=C(Nc1ccon1)c1cccc(S(=O)(=O)N2CCCC2)c1,29,n,n,n,n,n
COc1ccccc1-n1cnnc1SCC(=O)Nc1nc(C)c(Cl)cc1Cl,13,n,n,n,n,n
N#CCSc1nnc(SCC#N)s1,n,n,n,n,n,x
COc1cccc(C2=NOC(C(=O)N3CCN(c4ccccc4)CC3)C2)c1OC (stereo unspecified),31,n,n,n,n,n
COc1cc(OC)c(NC(=O)/C=C/C(=O)O)cc1Cl,12,n,n,n,n,n
CCOc1ccc(Cc2noc3c2C(=O)CCC3)cc1OCC,17,n,n,n,n,n
CC1(C)CC(=O)c2cnc3c(C#N)cnn3c2C1,n,n,n,n,n,x
Fc1ccccc1/C=N/Nc1ncnc2ccccc12,12,n,n,n,n,n
SMILES,Wee1 degr inh,14-3-3 Bad inh,eIF4E 4G PPI,RBBP9 inh,p47phox inh,Wee1 stab conf
COc1ccc(C(CC(=O)NCc2ccccc2)C(C)C)cc1 (stereo unspecified),n,n,n,n,n,x
c1ccc2[nH]c(NN=C3CCCCCC3)nc2c1,17,n,n,n,n,n
CC(=O)NC1=NN(C(C)=O)C(c2ccc(C(C)C)cc2)S1 (stereo unspecified),24,n,n,n,n,n
O=C(COc1ncnc2sccc12)NC1CCCc2ccccc21 (stereo unspecified),n,n,n,n,n,x
COc1ccc(/C=C/C(=O)NC(CCSC)C(=O)O)cc1 (stereo unspecified),n,n,n,n,n,x
COc1ccc(NC(=S)NNC(=O)CNc2ccc(Cl)cc2)cc1,n,n,n,n,n,x
COc1ccc(NC(=O)c2cccs2)cc1,n,n,n,n,n,x
O=C(Nc1ccccc1)c1ccc(Br)o1,n,n,n,n,n,x
Nc1cccc2c1C(=O)N(C(=O)c1ccco1)C2=O,n,n,n,n,n,x
CCS(=O)(=O)N1CCN(c2ccc([N+](=O)[O-])c(N3CCOCC3)c2)CC1,n,n,n,n,n,x
Cc1cc(C)[n+](-c2ccc(Oc3ccccc3)c(S(=O)(=O)[O-])c2)[nH]1,n,n,n,n,n,x
c1cncc(CNc2ncnc3sc4c(c23)CCCC4)c1,n,n,n,n,n,x
Cc1ccc(NC(=S)N2CCOCC2)cc1,n,n,n,n,n,x
C=CCNC(=S)N1CCN(S(=O)(=O)c2ccc(C)cc2)CC1,17,n,n,n,n,n
Cc1ccc(SCCCCN2C(=O)NC(C)(C)C2=O)cc1,n,n,n,n,n,x
CCOC(=O)c1sc(=S)sc1SCc1cccc(C(F)(F)F)c1,n,n,n,n,n,x
Cc1ccccc1NC(=O)c1c(-c2ccccc2)noc1C,n,x,x,n,n,x
O=C1CSC(=Nc2cccc(Cl)c2Cl)N1Cc1cccnc1,n,n,n,n,n,x
CC(C)OP(=O)(c1ccc(N(C)C)cc1)C(Nc1ccccc1)c1ccccc1 (stereo unspecified),n,n,n,n,n,x
CN(C)CCCN1C(=O)CSC1c1ccccc1 (stereo unspecified),n,n,n,n,n,x
COC(=O)/C=C/c1ccc2c(c1)OCO2,n,n,n,n,n,x
CCCCc1c(C)nc(Nc2ccc(OC)cc2)[nH]c1=O,18,n,n,n,n,n
Cc1ncsc1C(=O)Nc1nc2c(s1)CCCC2,n,n,n,n,n,x
CCN(/C=N/c1sc2c(c1C#N)CCCCC2)CC,13,n,n,n,n,n
CCCC12CN3CC(C)(CN(C1)C3c1cccs1)C2=O (stereo unspecified),n,n,n,n,n,x
SMILES,Wee1 degr inh,14-3-3 Bad inh,eIF4E 4G PPI,RBBP9 inh,p47phox inh,Wee1 stab conf
CN1CCN(c2ccc(CNS(=O)(=O)Cc3ccc(Cl)cc3)cc2)CC1,n,n,n,n,n,x
COc1ccccc1-c1ccc(SCc2ccccc2F)nn1,13,n,n,n,n,14
CC(C1CC1)N(Cc1ccccc1)C(=S)Nc1cccc(C(F)(F)F)c1 (stereo unspecified),n,n,n,n,n,x
O=C(c1ccc(Cl)c(S(=O)(=O)N2CCOCC2)c1)N1CCCCC1,n,n,n,n,n,x
Oc1c(CN2CCOCC2)ccc2ccccc12,11,n,n,n,n,n
CCOC(=O)C1=C(O)C(=O)N(Cc2ccc(C(C)(C)C)cc2)CC1,14,n,n,n,n,n
O=S(=O)(c1cccs1)N1CCN(c2ccc(O)cc2)CC1,23,n,n,n,n,n
COc1ccc(C(=O)CC(=O)C(=O)NCCc2cccc(C)c2)cc1,n,n,n,n,n,x
Cc1ccc2nc(NC(=O)COC(=O)c3ccco3)sc2c1,11,n,n,n,n,n
CCC(C)N(C(=O)COC(=O)CNC(=O)c1ccccc1F)C1CCS(=O)(=O)C1 (stereo unspecified),15,n,n,n,n,n
O=C(NCc1cccs1)c1ccccc1,n,n,n,n,n,x

# Compound activity: PubChem, several laboratories
